Results: ChEMBL document CHEMBL1142728, “Design and optimization of tricyclic phtalimide analogues as novel inhibitors of HIV-1 integrase” (J Med Chem, 2005)

Experiments:
[1] = biological target: T1, Human immunodeficiency virus type 1 integrase (Human immunodeficiency virus 1, UniProt Q7ZJM1); assay: Log of inhibitory concentration against human immunodeficiency virus type 1 integrase
In short: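 Strand transfer ELISA using recombinant His-tagged HIV-1 integrase expressed in E. coli BL21(DE3). 20 nM biotinylated processed viral DNA substrate is preincubated with 300 nM integrase for 5 min at 37 °C. Serial compound dilutions and 50 nM target DNA are then added in 20 mM Hepes pH 7.5, 25 mM NaCl, 5 mM MnCl2, 2 mM DTT, 50 µg/mL BSA and incubated 2 h at 37 °C. Products are captured on streptavidin plates, detected with anti-FITC peroxidase antibody and read by chemiluminescence.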

[2] = test system: Human immunodeficiency virus 1; assay: Log of effective concentration against human immunodeficiency virus type 1 using cell-based replication assay in MT-4 cells; type: functional, organism-based; details: Human immunodeficiency virus 1, MT4
In short: (§1)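 MT4 cells (150 000 cells/mL) infected with HIV-1/LAI wild type at 200 CCID50, with serial compound concentrations in 384-well format. Replication is read as GFP expression driven by HIV-tat acting on an LTR-GFP reporter. Incubation 3 days at 37 °C, 5% CO2. EC50/pEC50 are taken from dose-response curves of percent inhibition.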

[3] = test system: Human immunodeficiency virus 1; assay: Log of cytotoxic concentration against human immunodeficiency virus type 1 using cell-based replication assay in MT-4 cells; type: functional, MT4
In short: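 Mock-infected MT4 cells (150 000 cells/mL) get the same compound concentration range and are incubated 3 days at 37 °C, 5% CO2, in parallel with the HIV-infected cultures. Toxicity is scored as reduced GFP reporter expression. CC50/pCC50 come from dose-response curves of percent inhibition.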

[4] = biological target: T1, Human immunodeficiency virus type 1 integrase; assay: Inhibitory concentration against human immunodeficiency virus type 1 integrase
[5] = test system: Human immunodeficiency virus 1; assay: Effective concentration against human immunodeficiency virus type 1 using cell-based replication assay in MT-4 cells; type: functional, organism-based; details: Human immunodeficiency virus 1, MT4; in short: as §1

T1 sequence (Q7ZJM1 whole entry): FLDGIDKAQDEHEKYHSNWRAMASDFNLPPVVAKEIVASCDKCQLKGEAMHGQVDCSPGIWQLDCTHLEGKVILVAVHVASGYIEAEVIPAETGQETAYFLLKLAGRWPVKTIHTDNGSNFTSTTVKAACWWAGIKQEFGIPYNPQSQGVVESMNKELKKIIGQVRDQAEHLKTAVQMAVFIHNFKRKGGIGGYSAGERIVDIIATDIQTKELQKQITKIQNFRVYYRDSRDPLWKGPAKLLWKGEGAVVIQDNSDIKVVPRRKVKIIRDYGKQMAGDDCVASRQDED

SMILES	IC50 [1] [µM]	EC50 [2] [µM]	pCC50 [3]	IC50 [4] [µM]	EC95 [5] [µM]
Cc1ccc2c(O)c3c(c(O)c2n1)C(=O)N(Cc1cccc(Br)c1)C3=O	0.257	7.59	4.78		
COc1cccc(CN2C(=O)c3c(c(O)c4nccnc4c3O)C2=O)c1OC	0.427	4.9	4.72		
O=C1c2c(c(O)c3ccccc3c2O)C(=O)N1Cc1ccc(F)cc1	> 100	20	4.59		
O=C1c2c(c(O)c3nccnc3c2O)C(=O)N1Cc1ccc(Cl)cc1	0.417	0.269	5.58		
O=C1c2c(c(O)c3nccnc3c2O)C(=O)N1Cc1ccccc1Br	0.631	15.1	4.75		
O=C1c2c(c(O)c3nccnc3c2O)C(=O)N1Cc1ccc(-c2ccccc2F)cc1	1	14.8	4.83		
O=C(c1ccccc1)N1CCC(N2C(=O)c3c(c(O)c4nccnc4c3O)C2=O)CC1	2.4	> 32.4	<4.49		
O=C1c2c(c(O)c3nccnc3c2O)C(=O)N1Cc1ccc(OC(F)(F)F)cc1	2.04	1.35	5.6		
O=C1c2c(c(O)c3nccnc3c2O)C(=O)N1Cc1cc(Br)ccc1F	0.355	0.447	5.38		
O=C1c2c(c(O)c3nccnc3c2O)C(=O)N1CC1CCCCC1	2.19	3.47	5.19		
COc1cccc(OC)c1CN1C(=O)c2c(c(O)c3nccnc3c2O)C1=O	2	5.37	5.09		
O=C1c2c(c(O)c3nccnc3c2O)C(=O)N1C1CCNCC1	> 100	> 32.4	<4.49		
O=C1c2c(c(O)c3nccnc3c2O)C(=O)N1Cc1ccncc1	6.76	> 32.4	<4.49		
O=C1c2c(c(O)c3nnccc3c2O)C(=O)N1Cc1cccc(Br)c1	3.63	21.4	<4.49		
O=C1c2c(c(O)c3nccnc3c2O)C(=O)N1Cc1cc(Cl)cc(Cl)c1	0.186	0.724	4.72		
O=C1c2c(c(O)c3nccnc3c2O)C(=O)N1Cc1ccc(Cl)c(Cl)c1	0.112	0.912	5.05		
C[C@@H](c1ccccc1)N1C(=O)c2c(c(O)c3nccnc3c2O)C1=O	2.04	15.1	4.81		
O=C1c2c(c(O)c3nccnc3c2O)C(=O)N1Cc1cccc(Cl)c1	0.219	0.977	4.73		
C[C@H](c1ccccc1)N1C(=O)c2c(c(O)c3nccnc3c2O)C1=O	1.05	10.2	4.76		
O=C1c2c(c(O)c3nccnc3c2O)C(=O)N1Cc1ccc(Br)cc1F	0.437	2.4	5.11		
O=C1c2c(c(O)c3nccnc3c2O)C(=O)N1Cc1ccc(-c2ccccc2)cc1	1.45	2.57	5.47		

SMILES	IC50 [1] [µM]	EC50 [2] [µM]	pCC50 [3]	IC50 [4] [µM]	EC95 [5] [µM]
O=C1c2c(c(O)c3nccnc3c2O)C(=O)N1Cc1cccc(C(F)(F)F)c1	0.427	9.77	4.77		
O=C1c2c(c(O)c3nccnc3c2O)C(=O)N1C1CCCC1	10.5	> 32.4	4.55		
O=C1c2c(c(O)c3nccnc3c2O)C(=O)N1Cc1ccc2c(c1)OCO2	0.562	3.16	<4.49		
Cc1ccc(CN2C(=O)c3c(c(O)c4nccnc4c3O)C2=O)cc1	1.58	1.78	4.86		
O=C1c2c(c(O)c3nccnc3c2O)C(=O)N1Cc1cccc(Br)c1	0.209	7.41	4.49		
CC(C)Oc1ccc(Cc2ccccc2)cc1/C(O)=C/C(=O)C(=O)O				0.05	
O=C1c2c(c(O)c3nccnc3c2O)C(=O)N1Cc1cccc(F)c1	0.562	5.37	4.77		
O=C1c2c(c(O)c3nccnc3c2O)C(=O)N1CCc1ccc2c(c1)OCO2	1.41	11			
COc1ccc(CN2C(=O)c3c(c(O)c4nccnc4c3O)C2=O)c(OC)c1	0.427	13.5	4.77		
O=S1(=O)CCCCN1c1nc(/C(O)=N/Cc2ccc(F)cc2)c(O)c2ncccc12				0.01	0.1
COc1ccc(CN2C(=O)c3c(c(O)c4nccnc4c3O)C2=O)cc1	0.562	3.63	4.64		
O=C1c2c(c(O)c3ncccc3c2O)C(=O)N1Cc1cccc(Br)c1	0.38	3.09	5.21		
O=C1c2c(c(O)c3nccnc3c2O)C(=O)N1c1ccc2c(c1)OCO2	10	> 32.4	<4.49		
COc1ccc(OC)c(CN2C(=O)c3c(c(O)c4nccnc4c3O)C2=O)c1	0.776	4.79	4.73		
O=C1c2c(c(O)c3nccnc3c2O)C(=O)N1Cc1ccc(F)c(Cl)c1	0.178	3.09	4.7		
CN1C(=O)c2c(c(O)c3nccnc3c2O)C1=O	49	> 32.4	<4.49		
O=C1c2c(c(O)c3nccnc3c2O)C(=O)N1CCc1ccccc1	2.04	4.9	5.23		
O=C1c2c(c(O)c3nccnc3c2O)C(=O)N1Cc1cccc(-c2ccccc2F)c1	0.501	13.2	4.82		
O=C1c2c(c(O)c3nccnc3c2O)C(=O)N1Cc1ccc(F)cc1	0.417	1.55	4.69		
COc1ccccc1CN1C(=O)c2c(c(O)c3nccnc3c2O)C1=O	0.813	3.8	4.81		
O=C1c2c(c(O)c3nccnc3c2O)C(=O)N1Cc1cc(F)cc(F)c1	0.372	16.6	<4.49		
